Reference: ChEMBL document CHEMBL4229530, “5-Adamantan thiadiazole-based thiazolidinones as antimicrobial agents. Design, synthesis, molecular docking and evaluation” (2018)
Values after ≈ are worked out from the molar mass of the structure shown.

Tests used:
Staphylococcus aureus [1] = test: Antibacterial activity against Staphylococcus aureus ATCC 6538 after 24 hrs by INT dye based microdilution assay; format: functional; settings: ATCC 6538, 24 h
Outline: (§1)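 Broth microdilution in tryptic soy broth: overnight bacterial culture adjusted to 1×10^5 CFU/mL, 1.0×10^4 CFU per well; compounds dissolved in 5% DMSO, tested at 0.001-1.0 mg/ml; 24 h at 37°C. Streptomycin and ampicillin as positive controls, 5% DMSO as negative control; duplicate, repeated three times.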

Bacillus cereus = test: Antibacterial activity against Bacillus cereus after 24 hrs by INT dye based microdilution assay; format: functional; outline: as §1
Listeria monocytogenes = test: Antibacterial activity against Listeria monocytogenes NCTC 7973 after 24 hrs by INT dye based microdilution assay; format: functional; settings: NCTC 7973, 24 h; outline: as §1
Micrococcus flavus = test: Antibacterial activity against Micrococcus flavus ATCC 10240 after 24 hrs by INT dye based microdilution assay; format: functional; settings: ATCC 10240, 24 h; outline: as §1
Salmonella typhimurium = test: Antibacterial activity against Salmonella typhimurium ATCC 13311 after 24 hrs by INT dye based microdilution assay; format: functional, Salmonella enterica subsp. enterica serovar Typhimurium; settings: Salmonella enterica, ATCC 13311, 24 h; outline: as §1
Enterobacter cloacae = test: Antibacterial activity against Enterobacter cloacae after 24 hrs by INT dye based microdilution assay; format: functional; outline: as §1
Pseudomonas aeruginosa [2] = test: Antibacterial activity against Pseudomonas aeruginosa ATCC 27853 after 24 hrs by INT dye based microdilution assay; format: functional; settings: ATCC 27853, 24 h; outline: as §1
Escherichia coli [3] = test: Antibacterial activity against Escherichia coli ATCC 35210 after 24 hrs by INT dye based microdilution assay; format: functional; settings: ATCC 35210, 24 h; outline: as §1
Aspergillus fumigatus = test: Antifungal activity against Aspergillus fumigatus isolate 1022 after 72 hrs by serial dilution assay; format: functional; settings: isolate 1022, 72 h
Outline: (§2)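 Modified microdilution: fungal spores washed off malt agar with sterile 0.85% saline plus 0.1% Tween 80, adjusted to about 1.0×10^5 per 100 µL well. Compounds in 5% DMSO (0.001-1.0 mg/ml) in malt broth; 72 h at 28°C on rotary shaker (160 rpm). MIC is lowest concentration without visible growth under binocular microscope. Bifonazole and ketoconazole controls (1-3500 µg/mL); three independent experiments in duplicate.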

Aspergillus versicolor = test: Antifungal activity against Aspergillus versicolor ATCC 11730 after 72 hrs by serial dilution assay; format: functional; settings: ATCC 11730, 72 h; outline: as §2
Aspergillus ochraceus = test: Antifungal activity against Aspergillus ochraceus ATCC 12066 after 72 hrs by serial dilution assay; format: functional; settings: ATCC 12066, 72 h; outline: as §2
Aspergillus niger = test: Antifungal activity against Aspergillus niger ATCC 6275 after 72 hrs by serial dilution assay; format: functional; settings: ATCC 6275, 72 h; outline: as §2
Trichoderma viride = test: Antifungal activity against Trichoderma viride IAM 5061 after 72 hrs by serial dilution assay; format: functional; settings: IAM 5061, 72 h; outline: as §2
Talaromyces funiculosus = test: Antifungal activity against Penicillium funiculosum ATCC 36839 after 72 hrs by serial dilution assay; format: functional; settings: ATCC 36839, 72 h; outline: as §2
Penicillium ochrochloron = test: Antifungal activity against Penicillium ochrochloron ATCC 9112 after 72 hrs by serial dilution assay; format: functional; settings: ATCC 9112, 72 h; outline: as §2
Penicillium verrucosum = test: Antifungal activity against Penicillium cyclopium var verucosum after 72 hrs by serial dilution assay; format: functional; outline: as §2
Staphylococcus aureus [4] = test: Antibacterial activity against methicillin-resistant Staphylococcus aureus after 24 hrs by INT dye based microdilution assay; format: functional
Outline: (§3)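 Broth microdilution in tryptic soy broth. Overnight culture adjusted to 1×10^5 CFU/mL, giving 1.0×10^4 CFU per well. Compounds dissolved in 5% DMSO and tested at 0.001-1.0 mg/ml. Plates incubated 24 h at 37°C. INT (0.2 mg/mL) then added, with 30 min at 37°C. Duplicate, repeated three times.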

Pseudomonas aeruginosa [5] = test: Antibacterial activity against drug-resistant Pseudomonas aeruginosa after 24 hrs by INT dye based microdilution assay; format: functional; outline: as §3
Escherichia coli [6] = test: Antibacterial activity against drug-resistant Escherichia coli after 24 hrs by INT dye based microdilution assay; format: functional; outline: as §3

O=C1N/C(=N\c2nnc(C34CC5CC(CC(C5)C3)C4)s2)S/C1=C/c1c(Cl)cccc1Cl
MIC (Staphylococcus aureus [1]): 0.0407 µM (≈ 0.02 µg/mL)
MIC (Bacillus cereus): 40.7 µM (≈ 20 µg/mL)
MIC (Listeria monocytogenes): 21.4 µM (≈ 10.5 µg/mL)
MIC (Micrococcus flavus): 40.7 µM (≈ 20 µg/mL)
MIC (Salmonella typhimurium): 40.7 µM (≈ 20 µg/mL)
MIC (Enterobacter cloacae): 21.4 µM (≈ 10.5 µg/mL)
MIC (Pseudomonas aeruginosa [2]): 40.7 µM (≈ 20 µg/mL)
MIC (Escherichia coli [3]): 0.0407 µM (≈ 0.02 µg/mL)
MIC (Aspergillus fumigatus): 61 µM (≈ 30 µg/mL)
MIC (Aspergillus versicolor): 61 µM (≈ 30 µg/mL)
MIC (Aspergillus ochraceus): 92 µM (≈ 45.2 µg/mL)
MIC (Aspergillus niger): 61 µM (≈ 30 µg/mL)
MIC (Trichoderma viride): 122 µM (≈ 60 µg/mL)
MIC (Talaromyces funiculosus): 61 µM (≈ 30 µg/mL)
MIC (Penicillium ochrochloron): 61 µM (≈ 30 µg/mL)
MIC (Penicillium verrucosum): 0.122 µM (≈ 0.06 µg/mL)
MIC (Staphylococcus aureus [4]): 0.0611 µM (≈ 0.03 µg/mL)
MIC (Pseudomonas aeruginosa [5]): 61.1 µM (≈ 30 µg/mL)
MIC (Escherichia coli [6]): 0.0305 µM (≈ 0.015 µg/mL)

O=C1N/C(=N\c2nnc(C34CC5CC(CC(C5)C3)C4)s2)S/C1=C/c1ccc(F)cc1
MIC (Staphylococcus aureus [1]): 0.147 µM (≈ 0.065 µg/mL)
MIC (Bacillus cereus): 295 µM (≈ 130 µg/mL)
MIC (Listeria monocytogenes): 295 µM (≈ 130 µg/mL)
MIC (Micrococcus flavus): 295 µM (≈ 130 µg/mL)
MIC (Salmonella typhimurium): 295 µM (≈ 130 µg/mL)
MIC (Enterobacter cloacae): 148 µM (≈ 65 µg/mL)
MIC (Pseudomonas aeruginosa [2]): 295 µM (≈ 130 µg/mL)
MIC (Escherichia coli [3]): 0.295 µM (≈ 0.13 µg/mL)
MIC (Aspergillus fumigatus): 90.9 µM (≈ 40 µg/mL)
MIC (Aspergillus versicolor): 90.9 µM (≈ 40 µg/mL)
MIC (Aspergillus ochraceus): 90.9 µM (≈ 40 µg/mL)
MIC (Aspergillus niger): 182 µM (≈ 80.2 µg/mL)
MIC (Trichoderma viride): 182 µM (≈ 80.2 µg/mL)
MIC (Talaromyces funiculosus): 90.9 µM (≈ 40 µg/mL)
MIC (Penicillium ochrochloron): 90.9 µM (≈ 40 µg/mL)
MIC (Penicillium verrucosum): 0.182 µM (≈ 0.0801 µg/mL)
MIC (Staphylococcus aureus [4]): 0.295 µM (≈ 0.13 µg/mL)
MIC (Pseudomonas aeruginosa [5]): 295 µM (≈ 130 µg/mL)
MIC (Escherichia coli [6]): 0.295 µM (≈ 0.13 µg/mL)

CC1(C)S[C@@H]2[C@H](NC(=O)[C@H](N)c3ccccc3)C(=O)N2[C@H]1C(=O)O [AMPICILLIN]
MIC (Staphylococcus aureus [1]): 0.248 µM (≈ 0.0867 µg/mL)
MIC (Bacillus cereus): 248 µM (≈ 86.7 µg/mL)
MIC (Listeria monocytogenes): 372 µM (≈ 130 µg/mL)
MIC (Micrococcus flavus): 248 µM (≈ 86.7 µg/mL)
MIC (Salmonella typhimurium): 248 µM (≈ 86.7 µg/mL)
MIC (Enterobacter cloacae): 248 µM (≈ 86.7 µg/mL)
MIC (Pseudomonas aeruginosa [2]): 744 µM (≈ 260 µg/mL)
MIC (Escherichia coli [3]): 0.372 µM (≈ 0.13 µg/mL)
MIC (Pseudomonas aeruginosa [5]): 1240 µM (≈ 433 µg/mL)
MIC (Escherichia coli [6]): 1.24 µM (≈ 0.433 µg/mL)

CN[C@@H]1[C@H](O[C@H]2[C@H](O[C@H]3[C@H](O)[C@@H](O)[C@H](N=C(N)N)[C@@H](O)[C@@H]3N=C(N)N)O[C@@H](C)[C@]2(O)C=O)O[C@@H](CO)[C@H](O)[C@H]1O [STREPTOMYCIN]
MIC (Staphylococcus aureus [1]): 0.172 µM (≈ 0.1 µg/mL)
MIC (Bacillus cereus): 43 µM (≈ 25 µg/mL)
MIC (Listeria monocytogenes): 258 µM (≈ 150 µg/mL)
MIC (Micrococcus flavus): 86 µM (≈ 50 µg/mL)
MIC (Salmonella typhimurium): 172 µM (≈ 100 µg/mL)
MIC (Enterobacter cloacae): 43 µM (≈ 25 µg/mL)
MIC (Pseudomonas aeruginosa [2]): 172 µM (≈ 100 µg/mL)
MIC (Escherichia coli [3]): 0.172 µM (≈ 0.1 µg/mL)
MIC (Staphylococcus aureus [4]): 0.258 µM (≈ 0.15 µg/mL)
MIC (Pseudomonas aeruginosa [5]): 129 µM (≈ 75 µg/mL)
MIC (Escherichia coli [6]): 0.258 µM (≈ 0.15 µg/mL)
